The source made the active and inactive calls. The calls are words filed in the database; no cut-off is given here.
Assays:
Format in all cases: cell-based
[1] = Inhibition of NFkappaB signaling in human K562/ADR cells assessed as inhibition of TNFalpha-induced MDR1 promoter activity at 0.1 to 0.3 uM after 24 hrs by luciferase reporter gene assay
In short: (§1)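 Cells plated overnight, then transiently co-transfected with hMDR1-Luc or NF-κB-Luc plus pRL-SV Renilla plasmid by lipofection. Exposed to compound and TNF-α for 24 h. Firefly luciferase normalised to Renilla in a dual-luciferase readout.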

[2] = Cytotoxicity against human K562/ADR cells assessed as cell viability after 48 hrs by MTT assay
In short: (§2)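 Cells grown in RPMI 1640 with 10% FBS at 37 °C, 5% CO2; K562/ADR kept off ADR for 2 weeks before use. Cells seeded at 4 × 10^3 per well, exposed to 0.1–100 μM for 48 h. MTT added for 4 h, then SDS–isobutanol–HCl solubilisation overnight, absorbance read at 570 nm. IC50 from three experiments.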

[3] = Inhibition of NFkappaB signaling-mediated MDR1 activity in human K562/ADR cells assessed as increase in intracellular accumulation of adriamycin at 0.3 uM incubated for 24 hrs followed by adriamycin addition measured after 1 hr by flow cytometric analysis relative to K562 cells
In short: (§3)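 K562/ADR cells, 4 × 10^6 per well, pretreated with 0.3 μM for 24 h at 37 °C; K562 and untreated K562/ADR run alongside. All incubated with 25 μM ADR for 1 h at 37 °C and washed three times with ice-cold PBS. ADR autofluorescence read by flow cytometry (ex 488 nm, em 575 nm) as mean intensity; three experiments.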

[4] = Inhibition of NFkappaB signaling in human K562/ADR cells assessed as inhibition of TNFalpha-induced MDR1 expression at 0.3 uM after 24 hrs by Western blot analysis
In short: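 K562/ADR cells incubated 24 h with 0.3 μM plus 5 nM TNF-α. Lysates blotted for MDR1 (1:100) with β-actin (1:500) as loading control, detected by ECL. Densities normalised to β-actin; three experiments.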

[5] = Inhibition of NFkappaB signaling in human K562/ADR cells assessed as downregulation of MDR1 mRNA expression at 0.3 uM measured for 24 hrs by qRT-PCR analysis
In short: (§4)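 K562/ADR cells exposed to 0.3 μM for 0–48 h, or to various concentrations for 24 h. RNA isolated with TRIzol, then qRT-PCR: 95 °C 30 s, then 40 cycles of 95 °C 5 s and 60 °C 20 s. MDR1 quantified by ΔΔCT against β-actin; triplicate.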

[6] = tested on: K562; test: Cytotoxicity against human K562 cells assessed as cell viability after 48 hrs by MTT assay; in short: as §2
[7] = Inhibition of NFkappaB signaling in human K562/ADR cells assessed as downregulation of MDR1 mRNA expression at 0.3 uM measured after 24 to 48 hrs by qRT-PCR analysis; in short: as §4
[8] = Inhibition of NFkappaB signaling-mediated MDR1 activity in human K562/ADR cells assessed as potentiation of adriamycin-induced cytotoxicity after 48 hrs by MTT assay
[9] = molecular target: T1, NF-kappa-B inhibitor alpha (Homo sapiens) (UniProt P25963); test: Inhibition of TNFalpha-induced IkappaB-alpha phosphorylation in human K562/ADR cells assessed as decrease in NKkappaB activity at 0.3 uM measured at 12 to 48 hrs by Western blot analysis
T1 sequence (whole entry): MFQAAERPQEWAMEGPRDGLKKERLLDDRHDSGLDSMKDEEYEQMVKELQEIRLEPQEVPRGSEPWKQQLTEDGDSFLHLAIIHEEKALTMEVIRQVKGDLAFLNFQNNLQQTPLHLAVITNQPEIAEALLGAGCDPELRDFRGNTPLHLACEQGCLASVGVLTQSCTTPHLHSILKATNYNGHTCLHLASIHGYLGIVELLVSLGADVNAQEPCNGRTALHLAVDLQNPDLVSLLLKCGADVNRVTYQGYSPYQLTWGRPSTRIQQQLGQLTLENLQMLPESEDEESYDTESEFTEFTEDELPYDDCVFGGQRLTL
In short: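 K562/ADR cells incubated with 0.3 μM for 0–48 h, then TNF-α for 30 min. Lysates blotted for phospho-IκB-α Ser32/36 (1:1000) and β-actin, detected by ECL. Densities normalised to β-actin; three experiments.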

[10] = Inhibition of NFkappaB signaling-mediated MDR1 activity in human K562/ADR cells assessed as increase in intracellular accumulation of adriamycin at 0.3 uM incubated for 24 hrs followed by adriamycin addition measured after 1 hr by flow cytometric analysis (reference value: 46.3%); in short: as §3
[11] = Inhibition of NFkappaB signaling in human K562/ADR cells assessed as inhibition of TNFalpha-induced NFkappaB promoter activity at 0.1 to 0.3 uM after 24 hrs by luciferase reporter gene assay; in short: as §1
[12] = Inhibition of NFkappaB signaling in human K562/ADR cells assessed as downregulation of MDR1 expression at 0.3 uM measured for 24 hrs by Western blot analysis
In short: (§5)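 K562/ADR cells treated with 0.3 μM for 0–48 h, or with various concentrations for 24 h, at 37 °C. Total protein extracted and 60 μg run on 10% SDS-PAGE, then PVDF. Blots probed with MDR1 antibody (1:100) and β-actin (1:500), detected by ECL. Band density normalised to β-actin; triplicate.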

[13] = Inhibition of NFkappaB signaling in human K562/ADR cells assessed as downregulation of MDR1 expression at 0.3 uM measured after 24 to 48 hrs by Western blot analysis; in short: as §5

SMILES: C[C@@H]1CC[C@@]2(OC1)O[C@H]1C[C@H]3[C@@H]4CC=C5C[C@@H](O[C@@H]6O[C@H](CO)[C@@H](O[C@@H]7O[C@@H](C)[C@H](O)[C@@H](O)[C@H]7O)[C@H](O)[C@H]6O[C@@H]6O[C@@H](C)[C@H](O)[C@@H](O)[C@H]6O)CC[C@]5(C)[C@H]4CC[C@]3(C)[C@H]1[C@@H]2C [DIOSCIN]
- inhibition [1]: Active
- IC50 ([2]; Homo sapiens, K562/Adr): 3.3 µM
- IC10 ([2]; human, k562/adr): 0.3 µM
- inhibition [3]: 59.8%
- inhibition [4]: Active
- inhibition [5]: 93.1%
- IC50 ([6]; Homo sapiens, K562, 48 h): 4.7 µM
- IC10 ([6]; human, k562, 48 h): 0.4 µM
- inhibition [7]: 97.8%
- inhibition [8]: Active
- inhibition [9]: Active
- inhibition [10]: 78.4%
- inhibition [11]: Active
- inhibition [12]: 91.4%
- inhibition [13]: 84.7%
